ChEMBL document CHEMBL2169805, “The discovery of CCR3/H1 dual antagonists with reduced hERG risk” (Bioorg Med Chem Lett, 2012)
≈ marks a conversion by molar mass, not a printed value.

How the values were obtained:
[1] = Volume of distribution at steady state in Sprague-Dawley rat at 1 mg/kg, iv; format: ADME, organism-based; parameters: dose 1 mg/kg, route intravenous; settings: in vivo, read-out: Vdss
In short: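 Male Sprague-Dawley rats given a single iv dose, nominal 1 mg/kg, […] in DMA:PEG400:H2O (2:2:1).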

[2] = biological target: T1, C-C chemokine receptor type 3 (Homo sapiens, UniProt P51677); test: Binding affinity to human CCR3 receptor expressed in CHOK1 cells by radioligand displacement assay; format: cell-based, CHO-K1
T1 sequence (P51677 whole entry): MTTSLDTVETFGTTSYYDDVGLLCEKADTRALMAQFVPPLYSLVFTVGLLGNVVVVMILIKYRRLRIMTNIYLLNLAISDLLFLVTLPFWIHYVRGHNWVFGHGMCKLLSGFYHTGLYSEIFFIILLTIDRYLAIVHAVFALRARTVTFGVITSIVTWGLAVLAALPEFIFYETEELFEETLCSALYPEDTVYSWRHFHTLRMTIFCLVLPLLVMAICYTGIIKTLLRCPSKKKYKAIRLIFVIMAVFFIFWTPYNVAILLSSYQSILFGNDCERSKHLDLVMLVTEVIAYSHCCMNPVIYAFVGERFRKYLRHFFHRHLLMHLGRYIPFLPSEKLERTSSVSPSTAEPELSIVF

[3] = biological target: T2, Voltage-gated inwardly rectifying potassium channel KCNH2 (Homo sapiens, UniProt Q12809)
[4] = Oral bioavailability in Sprague-Dawley rat at 1 mg/kg administered using 0.1%tween-1%CMC as vehicle; format: ADME, organism-based; settings: in vivo
Histamine H1 receptor = Histamine H1 receptor (Homo sapiens, UniProt P35367); test: Displacement of [3H]pyrilamine from human H1 receptor expressed in CHOK1 cells; format: cell-based, CHO-K1
[5] = Half life in Sprague-Dawley rat at 1 mg/kg, iv; format: ADME, organism-based; parameters: dose 1 mg/kg, route intravenous; settings: in vivo
[6] = Oral bioavailability in rat; format: ADME, organism-based; settings: in vivo
[7] = biological target: T2, Voltage-gated inwardly rectifying potassium channel KCNH2; test: Inhibition of human ERG expressed in CHO cells by IonworksHT assay; format: cell-based
[8] = Clearance in Sprague-Dawley rat at 1 mg/kg, iv; format: ADME, organism-based; parameters: dose 1 mg/kg, route intravenous; settings: in vivo
[9] = Oral bioavailability in Sprague-Dawley rat at 1 mg/kg administered using cyclodextrin-meglumine as vehicle; format: ADME, organism-based; settings: in vivo
[10] = Oral bioavailability in dog at 1 mg/kg administered using 0.1%tween-1%CMC as vehicle; format: ADME, organism-based, Canis lupus familiaris; settings: in vivo
[11] = Solubility of the compound at pH 7.4; format: physicochemical; settings: buffer
hERG (KCNH2) = hERG (KCNH2) (Homo sapiens, UniProt Q12809); test: Inhibition of human ERG expressed in HEK293 cells at 10 uM by electrophysiological ion flux assay; format: cell-based; settings: HEK293 cells expressing human ERG
Sequence of hERG (KCNH2) (Q12809 whole entry): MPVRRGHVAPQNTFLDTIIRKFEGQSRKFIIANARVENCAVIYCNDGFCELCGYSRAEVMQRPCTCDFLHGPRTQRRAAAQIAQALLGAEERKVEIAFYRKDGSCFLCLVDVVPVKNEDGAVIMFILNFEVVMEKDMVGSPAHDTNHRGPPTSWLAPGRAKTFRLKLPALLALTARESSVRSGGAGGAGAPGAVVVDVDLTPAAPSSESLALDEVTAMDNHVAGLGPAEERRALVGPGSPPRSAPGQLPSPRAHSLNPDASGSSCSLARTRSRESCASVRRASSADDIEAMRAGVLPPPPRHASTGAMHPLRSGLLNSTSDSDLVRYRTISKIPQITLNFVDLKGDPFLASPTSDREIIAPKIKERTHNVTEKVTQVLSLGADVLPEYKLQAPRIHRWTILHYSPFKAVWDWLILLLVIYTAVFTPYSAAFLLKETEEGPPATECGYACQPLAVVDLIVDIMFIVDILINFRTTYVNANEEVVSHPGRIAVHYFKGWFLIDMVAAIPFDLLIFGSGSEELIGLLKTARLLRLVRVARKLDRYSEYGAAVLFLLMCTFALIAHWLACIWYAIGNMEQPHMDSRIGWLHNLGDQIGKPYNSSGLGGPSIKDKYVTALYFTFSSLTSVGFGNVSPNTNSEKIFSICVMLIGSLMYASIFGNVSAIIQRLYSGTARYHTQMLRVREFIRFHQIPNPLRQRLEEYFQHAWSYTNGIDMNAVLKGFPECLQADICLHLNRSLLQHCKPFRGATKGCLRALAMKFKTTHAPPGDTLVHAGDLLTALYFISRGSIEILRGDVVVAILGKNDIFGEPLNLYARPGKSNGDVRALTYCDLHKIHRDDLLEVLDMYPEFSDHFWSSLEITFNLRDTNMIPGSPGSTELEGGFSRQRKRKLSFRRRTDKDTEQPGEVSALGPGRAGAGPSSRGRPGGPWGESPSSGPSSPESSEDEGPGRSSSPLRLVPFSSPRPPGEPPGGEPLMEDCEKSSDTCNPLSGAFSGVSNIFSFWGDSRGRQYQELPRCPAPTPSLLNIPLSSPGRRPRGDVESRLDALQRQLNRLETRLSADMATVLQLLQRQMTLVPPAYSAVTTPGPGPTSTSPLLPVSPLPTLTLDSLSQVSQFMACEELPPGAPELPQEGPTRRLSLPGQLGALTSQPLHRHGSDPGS

Sequence of Histamine H1 receptor (P35367 whole entry): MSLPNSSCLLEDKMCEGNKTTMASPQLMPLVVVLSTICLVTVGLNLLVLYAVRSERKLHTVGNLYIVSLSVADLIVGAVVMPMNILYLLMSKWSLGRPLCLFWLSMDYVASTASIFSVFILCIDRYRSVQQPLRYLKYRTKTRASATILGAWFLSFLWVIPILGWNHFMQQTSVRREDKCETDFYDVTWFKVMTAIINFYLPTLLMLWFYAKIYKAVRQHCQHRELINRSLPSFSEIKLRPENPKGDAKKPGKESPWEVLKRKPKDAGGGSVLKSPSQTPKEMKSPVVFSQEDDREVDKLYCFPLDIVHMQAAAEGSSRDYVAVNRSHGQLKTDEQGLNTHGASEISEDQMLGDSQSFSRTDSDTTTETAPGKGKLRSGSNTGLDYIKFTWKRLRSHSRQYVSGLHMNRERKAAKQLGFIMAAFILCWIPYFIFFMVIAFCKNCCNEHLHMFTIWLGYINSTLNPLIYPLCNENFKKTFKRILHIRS
T2 sequence (Q12809 whole entry): as the sequence (Q12809 whole entry) above

SMILES | Ki [2] | Ki (Histamine H1 receptor) | also measured
Cc1ccccc1S(=O)(=O)NC(=O)N1CCC(N2CCC(Oc3ccc(Cl)c(Cl)c3)CC2)CC1 | 20 nM | 50.1 nM | Vd [1]: 2.7 L/kg; IC50 [3]: > 10000 nM; bioavailability [4]: 8%
N#Cc1cccc(S(=O)(=O)NC(=O)N2CCC(N3CCC(Oc4ccc(Cl)c(Cl)c4)CC3)CC2)c1 | 100 nM | 20 nM | –
Cc1ccc(C(=O)N2CCC(N3CC[C@H](Oc4ccc(Cl)c(C)c4Cl)C[C@@H]3C(=O)O)CC2)cc1 | 631 nM | > 6310 nM | –
CN(C)c1ccccc1S(=O)(=O)NC(=O)N1CCC(N2CCC(Oc3ccc(Cl)c(Cl)c3)CC2)CC1 | 31.6 nM | 25.1 nM | –
O=C(NS(=O)(=O)c1cccc(Cl)c1)N1CCC(N2CCC(Oc3ccc(Cl)c(Cl)c3)CC2)CC1 | 6.31 nM | 7.94 nM | –
O=C(c1ccc(-c2nn[nH]n2)cc1)N1CCC(N2CCC(Oc3ccc(Cl)c(Cl)c3)CC2)CC1 | 200 nM | 31.6 nM | –
O=C(O)CCNc1ccccc1C(=O)N1CCC(N2CCC(Oc3ccc(Cl)c(Cl)c3)CC2)CC1 | 501 nM | 15.8 nM | –
O=C(NS(=O)(=O)c1ccc(Cl)cc1)N1CCC(N2CCC(Oc3ccc(Cl)c(Cl)c3)CC2)CC1 | 7.94 nM | 20 nM | –
O=C(NS(=O)(=O)c1ccc(F)cc1)N1CCC(N2CCC(Oc3ccc(Cl)c(Cl)c3)CC2)CC1 | 31.6 nM | 50.1 nM | –
Cc1cccc(S(=O)(=O)NC(=O)N2CCC(N3CCC(Oc4ccc(Cl)c(Cl)c4)CC3)CC2)c1 | 126 nM | 31.6 nM | –
O=C(c1c[nH]c(=O)c2ccccc12)N1CCC(N2CCC(Oc3ccc(Cl)c(Cl)c3)CC2)CC1 | 10 nM | 25.1 nM | half-life [5]: 4.2 h; bioavailability [6]: 50%
Cc1ccc(S(=O)(=O)NC(=O)N2CCC(N3CCC(Oc4ccc(Cl)cc4)CC3)CC2)cc1 | 126 nM | 126 nM | –
COc1cccc(C(=O)NCCN2CCC(Oc3ccc(Cl)c(Cl)c3)CC2)c1 | 100 nM | – | half-life [5]: 1.8 h
Cc1c(Cl)ccc(OC2CCN(C3CCN(C(=O)NS(=O)(=O)c4ccc(N(C)C)cc4)CC3)CC2)c1Cl | 3.16 nM | – | Vd [1]: 2.3 L/kg; IC50 [7]: > 20000 nM; bioavailability [4]: 82%
Cc1ccc(S(=O)(=O)NC(=O)N2CCC(N3CCC(Oc4ccc(Cl)c(C)c4Cl)CC3)CC2)cc1 | 0.631 nM | 20 nM | –
Cc1ccc(S(=O)(=O)NC(=O)N2CCC(N3CCC(Oc4ccc(Cl)c(Cl)c4)CC3)CC2)cc1 | – | – | half-life [5]: 2.7 h; Vd [1]: 2.7 L/kg; clearance [8]: 20 mL/min/kg; bioavailability [4]: 18%; bioavailability [9]: 44%; bioavailability [10]: 19%
O=C(NS(=O)(=O)c1cccc(C(F)(F)F)c1)N1CCC(N2CCC(Oc3ccc(Cl)c(Cl)c3)CC2)CC1 | 31.6 nM | 39.8 nM | –
Cc1c(Cl)ccc(OC2CCN(C3CCN(C(=O)c4cccc(S(C)(=O)=O)c4)CC3)CC2)c1Cl | 5.01 nM | 25.1 nM | –
CN(C)c1ccc(S(=O)(=O)NC(=O)N2CCC(N3CCC(Oc4ccc(Cl)c(Cl)c4)CC3)CC2)cc1 | 50.1 nM | 20 nM | –
Cc1ccc(S(=O)(=O)NC(=O)N2CCC(N3CCC(Oc4ccc(Cl)cc4Cl)CC3)CC2)cc1 | 25.1 nM | 15.8 nM | –
O=C(NS(=O)(=O)N1CCC(N2CCC(Oc3ccc(Cl)c(Cl)c3)CC2)CC1)c1ccccc1 | 79.4 nM | 100 nM | Vd [1]: 0.5 L/kg; bioavailability [4]: 100%

SMILES | Ki [2] | Ki (Histamine H1 receptor) | also measured
O=C(NS(=O)(=O)c1ccccc1)N1CCC(N2CCC(Oc3ccc(Cl)c(Cl)c3)CC2)CC1 | 15.8 nM | 31.6 nM | IC50 [3]: 10000 nM
Cc1ccc(S(=O)(=O)[N-]C(=O)N2CCC(N3CCC(Oc4ccc(Cl)c(Cl)c4)CC3)CC2)cc1.[Na+] | – | – | solubility [11]: 0.26 µM; bioavailability [4]: 15%; bioavailability [10]: 97%
Cc1ccc(S(=O)(=O)NC(=O)N2CCC(N3CCC(Oc4ccc(Cl)cc4C)CC3)CC2)cc1 | 7.94 nM | 25.1 nM | half-life [5]: 0.9 h; Vd [1]: 1.4 L/kg; IC50 [3]: > 10000 nM; clearance [8]: 27 mL/min/kg; bioavailability [4]: 6%
COc1ccc(S(=O)(=O)NC(=O)N2CCC(N3CCC(Oc4ccc(Cl)c(Cl)c4)CC3)CC2)cc1 | 39.8 nM | 20 nM | bioavailability [4]: 4%
CS(=O)(=O)c1cccc(C(=O)N2CC[C@@H](N3CCC(Oc4ccc(Cl)c(Cl)c4)CC3)[C@H](C(=O)O)C2)c1 | 398 nM | 200 nM | –
O=C(O)CCCS(=O)(=O)c1cccc(C(=O)N2CCC(N3CCC(Oc4ccc(Cl)c(Cl)c4)CC3)CC2)c1 | 79.4 nM | 79.4 nM | –
Cc1ccc(S(=O)(=O)N(C)C(=O)N2CCC(N3CCC(Oc4ccc(Cl)c(Cl)c4)CC3)CC2)cc1 | 100 nM | 2.51 nM | IC50 [7]: 316 nM
COc1ccccc1S(=O)(=O)NC(=O)N1CCC(N2CCC(Oc3ccc(Cl)c(Cl)c3)CC2)CC1 | 25.1 nM | 20 nM | –
Cc1ccc(C(=O)N2CCC(N3CC[C@@H](Oc4ccc(Cl)c(C)c4Cl)C[C@H]3C(=O)O)CC2)cc1 | 2510 nM | > 5010 nM | –
Cc1ccc(S(=O)(=O)NC(=O)N2CCC(N3CCC(Oc4ccc(F)c(F)c4)CC3)CC2)cc1 | 631 nM | 1000 nM | –
O=C(O)CCCCn1nnc(-c2ccc(C(=O)N3CCC(N4CCC(Oc5ccc(Cl)c(Cl)c5)CC4)CC3)cc2)n1 | 398 nM | 39.8 nM | –
O=C(NS(=O)(=O)c1ccccc1Cl)N1CCC(N2CCC(Oc3ccc(Cl)c(Cl)c3)CC2)CC1 | 5.01 nM | 50.1 nM | –
COc1ccc(C(=O)NCCN2CCN(Cc3ccc(Cl)c(Cl)c3)CC2)cc1Cl | 5010 nM | – | –
Cc1c(Cl)ccc(OC2CCN(C3CCN(S(=O)(=O)NC(=O)c4ccccc4)CC3)CC2)c1Cl | 12.6 nM | 25.1 nM | half-life [5]: 1.6 h; Vd [1]: 0.9 L/kg; IC50 [3]: 3980 nM; clearance [8]: 17 mL/min/kg; bioavailability [4]: 18%
CS(=O)(=O)c1cccc(C(=O)N2CCC(N3CCC(Oc4ccc(Cl)c(Cl)c4)CC3)CC2)c1 | 50.1 nM | 7.94 nM | half-life [5]: 6.9 h; solubility [11]: 0.017 µM (≈ 8.7 ng/mL); bioavailability [6]: 50%
O=C(O)c1ccccc1C(=O)N1CCC(N2CCC(Oc3ccc(Cl)c(Cl)c3)CC2)CC1 | 251 nM | 25.1 nM | –
O=C(NS(=O)(=O)Cc1ccccc1)N1CCC(N2CCC(Oc3ccc(Cl)c(Cl)c3)CC2)CC1 | 158 nM | 50.1 nM | –
O=C(O)COc1cccc(C(=O)N2CCC(N3CCC(Oc4ccc(Cl)c(Cl)c4)CC3)CC2)c1 | 251 nM | 100 nM | inhibition at 10 µM (hERG (KCNH2)): 15%
O=C(c1ccc(-c2nc(=O)o[nH]2)cc1)N1CCC(N2CCC(Oc3ccc(Cl)c(Cl)c3)CC2)CC1 | 316 nM | 15.8 nM | –
O=C(O)c1cccc(C(=O)N2CCC(N3CCC(Oc4ccc(Cl)c(Cl)c4)CC3)CC2)c1 | 200 nM | 126 nM | IC50 [3]: > 10000 nM
